Experimental data: ChEMBL document CHEMBL4689842, “EUbOPEN Chemogenomics Library wave 1” (2021)

System: Fibroblast
Experiment: Multiplex assay against human fibroblast
Format: toxicity, cell-based
Outline: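 Per cents of healthy-nucleus cells form the tubulin, mitochondrial-mass and membrane-permeability phenotype values. Live cells were stained at seeding with Hoechst33342, BioTracker Green Microtubule Cytoskeleton Dye, MitoTracker Red and Annexin V Alexa Fluor 680. After compound addition they were imaged on a CQ1 microscope at 37°C and 5% CO2, and CellPathfinder machine-learning gating split them into Hoechst high-intensity objects or normal cells, normal cells into healthy, pyknosed or fragmented nuclei, and pyknosed cells into mitotic or apoptotic.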

[1] = 12 h, 1 µM, compound concentration 1 uM, replicate 1
[2] = 12 h, 1 µM, compound concentration 1 uM, replicate 2
[3] = 12 h, 10 µM, compound concentration 10 uM, replicate 1
[4] = 12 h, 10 µM, compound concentration 10 uM, replicate 2
[5] = 24 h, 1 µM, compound concentration 1 uM, replicate 1
[6] = 24 h, 1 µM, compound concentration 1 uM, replicate 2
[7] = 24 h, 10 µM, compound concentration 10 uM, replicate 1
[8] = 24 h, 10 µM, compound concentration 10 uM, replicate 2
[9] = 48 h, 1 µM, compound concentration 1 uM, replicate 1
[10] = 48 h, 1 µM, compound concentration 1 uM, replicate 2
[11] = 48 h, 10 µM, compound concentration 10 uM, replicate 1
[12] = 48 h, 10 µM, compound concentration 10 uM, replicate 2

COc1cc2ncn(-c3cc(OCc4ccccc4C(F)(F)F)c(C(N)=O)s3)c2cc1OC [GW843682X]
Population Apoptotic (%) [1]: 62%
Population Fragmented Nuclei (%) [1]: 29%
Population Healthy Nuclei (%) [1]: 40%
Population Hoechst High Intensity Objects (%) [1]: 14%
Population Membrane Permeable-Phenotype (%) [1]: 28%
Population Mitochondria Different-Phenotype (%) [1]: 2%
Population Mitotic Cells (%) [1]: 37%
Population Normal (%) [1]: 85%
Population Pyknosed Nuclei (%) [1]: 29%
Population Tubulin-Different-Phenotype (%) [1]: 54%
Total Cell Count [1]: 145
Population Apoptotic (%) [2]: 50%
Population Fragmented Nuclei (%) [2]: 9%
Population Healthy Nuclei (%) [2]: 80%
Population Hoechst High Intensity Objects (%) [2]: 10%
Population Membrane Permeable-Phenotype (%) [2]: 12%
Population Mitochondria Different-Phenotype (%) [2]: 10%
Population Mitotic Cells (%) [2]: 50%
Population Normal (%) [2]: 89%
Population Pyknosed Nuclei (%) [2]: 9%
Population Tubulin-Different-Phenotype (%) [2]: 20%
Total Cell Count [2]: 83
Population Apoptotic (%) [3]: 54%
Population Fragmented Nuclei (%) [3]: 18%
Population Healthy Nuclei (%) [3]: 40%
Population Hoechst High Intensity Objects (%) [3]: 17%
Population Membrane Permeable-Phenotype (%) [3]: 19%
Population Mitochondria Different-Phenotype (%) [3]: 29%
Population Mitotic Cells (%) [3]: 45%
Population Normal (%) [3]: 82%
Population Pyknosed Nuclei (%) [3]: 41%
Population Tubulin-Different-Phenotype (%) [3]: 88%
Total Cell Count [3]: 182
Population Apoptotic (%) [4]: 50%
Population Fragmented Nuclei (%) [4]: 13%
Population Healthy Nuclei (%) [4]: 75%
Population Hoechst High Intensity Objects (%) [4]: 6%
Population Membrane Permeable-Phenotype (%) [4]: 25%
Population Mitochondria Different-Phenotype (%) [4]: 88%
Population Mitotic Cells (%) [4]: 50%
Population Normal (%) [4]: 93%
Population Pyknosed Nuclei (%) [4]: 11%
Population Tubulin-Different-Phenotype (%) [4]: 98%
Total Cell Count [4]: 68
Population Apoptotic (%) [5]: 61%
Population Fragmented Nuclei (%) [5]: 27%
Population Healthy Nuclei (%) [5]: 45%
Population Hoechst High Intensity Objects (%) [5]: 16%
Population Membrane Permeable-Phenotype (%) [5]: 28%
Population Mitochondria Different-Phenotype (%) [5]: 7%
Population Mitotic Cells (%) [5]: 38%
Population Normal (%) [5]: 83%
Population Pyknosed Nuclei (%) [5]: 26%
Population Tubulin-Different-Phenotype (%) [5]: 66%
Total Cell Count [5]: 139
Population Apoptotic (%) [6]: 55%
Population Fragmented Nuclei (%) [6]: 11%
Population Healthy Nuclei (%) [6]: 74%
Population Hoechst High Intensity Objects (%) [6]: 5%
Population Membrane Permeable-Phenotype (%) [6]: 10%
Population Mitochondria Different-Phenotype (%) [6]: 19%
Population Mitotic Cells (%) [6]: 44%
Population Normal (%) [6]: 94%
Population Pyknosed Nuclei (%) [6]: 14%
Population Tubulin-Different-Phenotype (%) [6]: 17%
Total Cell Count [6]: 85
Population Apoptotic (%) [7]: 74%
Population Fragmented Nuclei (%) [7]: 14%
Population Healthy Nuclei (%) [7]: 41%
Population Hoechst High Intensity Objects (%) [7]: 21%
Population Membrane Permeable-Phenotype (%) [7]: 25%
Population Mitochondria Different-Phenotype (%) [7]: 32%
Population Mitotic Cells (%) [7]: 25%
Population Normal (%) [7]: 78%
Population Pyknosed Nuclei (%) [7]: 43%
Population Tubulin-Different-Phenotype (%) [7]: 94%
Total Cell Count [7]: 171
Population Apoptotic (%) [8]: 50%
Population Fragmented Nuclei (%) [8]: 13%
Population Healthy Nuclei (%) [8]: 69%
Population Hoechst High Intensity Objects (%) [8]: 9%
Population Membrane Permeable-Phenotype (%) [8]: 41%
Population Mitochondria Different-Phenotype (%) [8]: 91%
Population Mitotic Cells (%) [8]: 50%
Population Normal (%) [8]: 90%
Population Pyknosed Nuclei (%) [8]: 17%
Population Tubulin-Different-Phenotype (%) [8]: 97%
Total Cell Count [8]: 67
Population Apoptotic (%) [9]: 52%
Population Fragmented Nuclei (%) [9]: 39%
Population Healthy Nuclei (%) [9]: 38%
Population Hoechst High Intensity Objects (%) [9]: 18%
Population Membrane Permeable-Phenotype (%) [9]: 21%
Population Mitochondria Different-Phenotype (%) [9]: 7%
Population Mitotic Cells (%) [9]: 47%
Population Normal (%) [9]: 81%
Population Pyknosed Nuclei (%) [9]: 21%
Population Tubulin-Different-Phenotype (%) [9]: 65%
Total Cell Count [9]: 130
Population Apoptotic (%) [10]: 75%
Population Fragmented Nuclei (%) [10]: 22%
Population Healthy Nuclei (%) [10]: 73%
Population Hoechst High Intensity Objects (%) [10]: 9%
Population Membrane Permeable-Phenotype (%) [10]: 13%
Population Mitochondria Different-Phenotype (%) [10]: 1%
Population Mitotic Cells (%) [10]: 25%
Population Normal (%) [10]: 90%
Population Pyknosed Nuclei (%) [10]: 3%
Population Tubulin-Different-Phenotype (%) [10]: 53%
Total Cell Count [10]: 120
Population Apoptotic (%) [11]: 61%
Population Fragmented Nuclei (%) [11]: 27%
Population Healthy Nuclei (%) [11]: 45%
Population Hoechst High Intensity Objects (%) [11]: 19%
Population Membrane Permeable-Phenotype (%) [11]: 24%
Population Mitochondria Different-Phenotype (%) [11]: 13%
Population Mitotic Cells (%) [11]: 38%
Population Normal (%) [11]: 80%
Population Pyknosed Nuclei (%) [11]: 27%
Population Tubulin-Different-Phenotype (%) [11]: 95%
Total Cell Count [11]: 177
Population Apoptotic (%) [12]: 50%
Population Fragmented Nuclei (%) [12]: 29%
Population Healthy Nuclei (%) [12]: 55%
Population Hoechst High Intensity Objects (%) [12]: 16%
Population Membrane Permeable-Phenotype (%) [12]: 6%
Population Mitochondria Different-Phenotype (%) [12]: 21%
Population Mitotic Cells (%) [12]: 50%
Population Normal (%) [12]: 83%
Population Pyknosed Nuclei (%) [12]: 14%
Population Tubulin-Different-Phenotype (%) [12]: 92%
Total Cell Count [12]: 162
